In ChEMBL document CHEMBL5661979, “Pharmacological inhibition of BMK1 suppresses tumor growth through promyelocytic leukemia protein” (Cancer Cell, 2010):
pIC50: −log10 of the molar value. Activity calls are given as the source filed them. The rule behind the calls is not given here.

Assays:
[1] = Inhibition of KHS1/2 in human HeLa cells lysate pre incubated for 15 mins followed by ATP acyl phosphate probe addition and measured after 10 mins by LC-MS/MS analysis; type: subcellular
[2] = molecular target: Calcium/calmodulin-dependent protein kinase kinase 1 (Homo sapiens, UniProt Q8N5S9); assay: Inhibition of CAMKK1 in human HeLa cells lysate pre incubated for 15 mins followed by ADP acyl phosphate probe addition and measured after 10 mins by LC-MS/MS analysis; type: subcellular
Sequence of Calcium/calmodulin-dependent protein kinase kinase 1 (Q8N5S9 whole entry, the tested form may be a part): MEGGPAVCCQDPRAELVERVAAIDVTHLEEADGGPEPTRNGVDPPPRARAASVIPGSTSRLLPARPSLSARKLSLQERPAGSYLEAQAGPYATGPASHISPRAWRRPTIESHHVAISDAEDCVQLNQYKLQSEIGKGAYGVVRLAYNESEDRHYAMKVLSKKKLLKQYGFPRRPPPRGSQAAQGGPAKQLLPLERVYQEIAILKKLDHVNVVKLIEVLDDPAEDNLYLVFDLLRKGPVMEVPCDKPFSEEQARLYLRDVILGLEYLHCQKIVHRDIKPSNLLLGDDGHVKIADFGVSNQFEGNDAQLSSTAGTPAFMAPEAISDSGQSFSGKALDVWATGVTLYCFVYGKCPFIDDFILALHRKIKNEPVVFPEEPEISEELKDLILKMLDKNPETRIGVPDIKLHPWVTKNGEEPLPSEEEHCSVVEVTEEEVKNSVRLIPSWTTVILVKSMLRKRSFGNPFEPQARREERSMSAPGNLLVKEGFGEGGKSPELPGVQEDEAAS
Method in brief: (§1)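 KiNativ profiling in HeLa lysate (5 mg/mL total protein). Lysate incubated 15 min with inhibitor at 50, 10, 2, 0.8 or 0 μM. ATP or ADP acylphosphate probe then added (5 μM final) and reacted 10 min. Reaction stopped with urea and analysed by targeted MS, using up to four fragment ions per kinase peptide-probe conjugate. % inhibition taken against untreated lysate. Run in duplicate.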

[3] = molecular target: Ephrin type-B receptor 4 (Homo sapiens, UniProt P54760); assay: Inhibition of EphB4 in human HeLa cells lysate pre incubated for 15 mins followed by ADP acyl phosphate probe addition and measured after 10 mins by LC-MS/MS analysis; type: subcellular
Sequence of Ephrin type-B receptor 4 (P54760 whole entry): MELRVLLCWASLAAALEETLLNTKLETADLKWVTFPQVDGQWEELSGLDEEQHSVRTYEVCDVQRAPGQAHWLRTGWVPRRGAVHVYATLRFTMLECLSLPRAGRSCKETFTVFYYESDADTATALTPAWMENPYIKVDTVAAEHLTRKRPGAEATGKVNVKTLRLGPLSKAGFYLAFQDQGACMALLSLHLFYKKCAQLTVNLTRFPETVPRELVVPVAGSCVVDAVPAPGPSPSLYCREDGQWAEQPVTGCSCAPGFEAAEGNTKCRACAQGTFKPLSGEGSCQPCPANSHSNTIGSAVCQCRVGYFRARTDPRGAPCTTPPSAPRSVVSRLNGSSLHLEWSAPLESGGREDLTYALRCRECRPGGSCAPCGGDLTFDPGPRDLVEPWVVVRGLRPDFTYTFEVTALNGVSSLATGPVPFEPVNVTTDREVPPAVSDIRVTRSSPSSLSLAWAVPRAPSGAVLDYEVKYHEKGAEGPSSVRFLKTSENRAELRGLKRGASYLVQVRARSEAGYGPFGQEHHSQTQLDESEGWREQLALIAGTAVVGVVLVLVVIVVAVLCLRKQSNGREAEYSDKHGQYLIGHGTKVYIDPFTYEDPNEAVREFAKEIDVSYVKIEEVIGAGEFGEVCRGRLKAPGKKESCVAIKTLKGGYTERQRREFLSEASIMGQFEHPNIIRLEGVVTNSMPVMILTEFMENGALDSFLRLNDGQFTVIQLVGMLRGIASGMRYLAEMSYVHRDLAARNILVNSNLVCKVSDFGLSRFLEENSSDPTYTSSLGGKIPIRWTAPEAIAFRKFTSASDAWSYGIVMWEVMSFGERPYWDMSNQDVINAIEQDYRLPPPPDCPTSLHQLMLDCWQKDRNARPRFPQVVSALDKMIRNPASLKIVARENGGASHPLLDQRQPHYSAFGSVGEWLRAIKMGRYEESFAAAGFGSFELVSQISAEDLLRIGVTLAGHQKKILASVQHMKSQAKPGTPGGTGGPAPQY

[4] = molecular target: MAP/microtubule affinity-regulating kinase 3 (Homo sapiens, UniProt P27448); assay: Inhibition of MARK3 in human HeLa cells lysate at 50 uM pre incubated for 15 mins followed by ADP acyl phosphate probe addition and measured after 10 mins by LC-MS/MS analysis relative to control; type: subcellular; conditions: time 25.0 min
[5] = Inhibition of HGK/MINK/TNIK in human HeLa cells lysate at 50 uM pre incubated for 15 mins followed by ADP acyl phosphate probe addition and measured after 10 mins by LC-MS/MS analysis relative to control; conditions: 25 min, condition cancer
[6] = molecular target: T1, RAC-alpha serine/threonine-protein kinase (Homo sapiens, UniProt P31749); assay: Inhibition of AKT1 in human HeLa cells lysate at 50 uM pre incubated for 15 mins followed by ATP acyl phosphate probe addition and measured after 10 mins by LC-MS/MS analysis relative to control; type: subcellular; conditions: time 25.0 min
T1 sequence (P31749 whole entry, the tested form may be a part): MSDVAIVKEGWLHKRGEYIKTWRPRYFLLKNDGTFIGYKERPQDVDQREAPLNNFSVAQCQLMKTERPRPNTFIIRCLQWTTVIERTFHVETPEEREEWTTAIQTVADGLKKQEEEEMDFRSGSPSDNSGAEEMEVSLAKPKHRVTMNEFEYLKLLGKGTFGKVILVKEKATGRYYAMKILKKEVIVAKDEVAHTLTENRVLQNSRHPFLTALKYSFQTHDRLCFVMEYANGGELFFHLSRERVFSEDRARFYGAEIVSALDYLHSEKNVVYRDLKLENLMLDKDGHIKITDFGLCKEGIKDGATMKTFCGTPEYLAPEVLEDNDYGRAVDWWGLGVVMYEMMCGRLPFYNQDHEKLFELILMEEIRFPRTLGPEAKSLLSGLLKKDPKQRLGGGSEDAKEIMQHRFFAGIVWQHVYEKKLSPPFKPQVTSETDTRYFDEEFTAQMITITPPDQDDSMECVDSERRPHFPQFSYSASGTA
Method in brief: (§2)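 HeLa cell lysates (5 mg/mL total protein) were preincubated with inhibitor at 0, 0.8, 2, 10 or 50 μM for 15 min. ATP or ADP acylphosphate probe was then added (5 μM final) for 10 min, and reactions were stopped with urea. Up to four fragment ions per kinase probe-peptide were quantified by targeted MS. % inhibition was taken relative to untreated lysate. Run in duplicate.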

[7] = molecular target: SRSF protein kinase 1 (Homo sapiens, UniProt Q96SB4); assay: Inhibition of SRPK1 in human HeLa cells lysate at 50 uM pre incubated for 15 mins followed by ATP acyl phosphate probe addition and measured after 10 mins by LC-MS/MS analysis relative to control; type: subcellular; conditions: time 25.0 min
[8] = molecular target: Cyclin-dependent kinase 2 (Homo sapiens, UniProt P24941); assay: Inhibition of CDK2 K1 site in human HeLa cells lysate at 10 uM pre incubated for 15 mins followed by ATP acyl phosphate probe addition and measured after 10 mins by LC-MS/MS analysis relative to control; type: subcellular; conditions: time 25.0 min; method in brief: as §1
[9] = molecular target: T2, Epidermal growth factor receptor (Homo sapiens, UniProt P00533); assay: Inhibition of EGFR in human HeLa cells lysate at 10 uM pre incubated for 15 mins followed by ATP acyl phosphate probe addition and measured after 10 mins by LC-MS/MS analysis relative to control; type: subcellular; conditions: time 25.0 min
T2 sequence (P00533 whole entry): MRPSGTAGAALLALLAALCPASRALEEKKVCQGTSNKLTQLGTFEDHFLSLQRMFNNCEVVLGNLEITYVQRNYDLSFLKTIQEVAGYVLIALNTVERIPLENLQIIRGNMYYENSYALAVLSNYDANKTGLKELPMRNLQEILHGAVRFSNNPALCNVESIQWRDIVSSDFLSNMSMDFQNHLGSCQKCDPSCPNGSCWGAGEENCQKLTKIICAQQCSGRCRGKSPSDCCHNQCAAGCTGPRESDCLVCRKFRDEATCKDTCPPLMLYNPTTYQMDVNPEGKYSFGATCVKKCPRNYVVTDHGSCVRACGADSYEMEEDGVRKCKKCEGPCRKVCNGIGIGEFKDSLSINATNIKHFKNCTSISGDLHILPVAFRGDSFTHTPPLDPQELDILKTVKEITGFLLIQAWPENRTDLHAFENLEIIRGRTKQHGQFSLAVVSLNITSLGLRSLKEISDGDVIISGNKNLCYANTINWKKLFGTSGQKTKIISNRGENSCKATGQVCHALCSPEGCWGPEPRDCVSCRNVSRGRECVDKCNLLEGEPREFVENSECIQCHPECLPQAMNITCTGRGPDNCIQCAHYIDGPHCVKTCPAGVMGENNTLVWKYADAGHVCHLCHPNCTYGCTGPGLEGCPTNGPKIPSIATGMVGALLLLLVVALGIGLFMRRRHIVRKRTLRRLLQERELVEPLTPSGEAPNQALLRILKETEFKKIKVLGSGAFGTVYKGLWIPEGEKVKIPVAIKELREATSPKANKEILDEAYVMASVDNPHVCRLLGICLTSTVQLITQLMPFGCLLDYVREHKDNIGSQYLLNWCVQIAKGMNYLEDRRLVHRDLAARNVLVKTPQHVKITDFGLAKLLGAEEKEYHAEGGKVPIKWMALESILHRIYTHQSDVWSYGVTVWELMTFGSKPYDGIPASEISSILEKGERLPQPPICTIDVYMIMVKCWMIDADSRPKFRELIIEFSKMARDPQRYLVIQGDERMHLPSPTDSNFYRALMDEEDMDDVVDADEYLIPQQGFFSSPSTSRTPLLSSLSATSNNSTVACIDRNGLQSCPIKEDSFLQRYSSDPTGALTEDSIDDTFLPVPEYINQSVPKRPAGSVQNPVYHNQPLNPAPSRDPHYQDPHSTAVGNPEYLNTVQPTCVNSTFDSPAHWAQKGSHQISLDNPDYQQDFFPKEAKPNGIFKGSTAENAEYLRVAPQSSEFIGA

[10] = molecular target: T1, RAC-alpha serine/threonine-protein kinase; assay: Inhibition of AKT1 in human HeLa cells lysate at 2 uM pre incubated for 15 mins followed by ATP acyl phosphate probe addition and measured after 10 mins by LC-MS/MS analysis relative to control; type: subcellular; conditions: time 25.0 min; method in brief: as §2
[11] = molecular target: T3, Aurora kinase A (Homo sapiens) (UniProt O14965); assay: Inhibition of AurA in human HeLa cells lysate at 2 uM pre incubated for 15 mins followed by ATP acyl phosphate probe addition and measured after 10 mins by LC-MS/MS analysis relative to control; type: subcellular; conditions: time 25.0 min
T3 sequence (whole entry): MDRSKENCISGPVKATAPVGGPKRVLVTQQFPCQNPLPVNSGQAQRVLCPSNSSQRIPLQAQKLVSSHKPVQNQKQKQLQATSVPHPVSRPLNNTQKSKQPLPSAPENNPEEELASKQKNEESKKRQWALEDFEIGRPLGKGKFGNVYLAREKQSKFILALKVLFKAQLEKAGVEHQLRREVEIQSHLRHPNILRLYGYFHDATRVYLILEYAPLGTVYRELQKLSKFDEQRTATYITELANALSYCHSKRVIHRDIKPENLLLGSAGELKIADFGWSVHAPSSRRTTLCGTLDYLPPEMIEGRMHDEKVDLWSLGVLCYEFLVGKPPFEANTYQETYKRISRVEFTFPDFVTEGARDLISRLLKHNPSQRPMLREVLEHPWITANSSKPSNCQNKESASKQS
Method in brief: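 KiNativ-type profiling in HeLa lysate (5 mg/mL total protein). Lysate preincubated 15 min with inhibitor at 50, 10, 2, 0.8 or 0 μM, then ATP or ADP acylphosphate probe added (5 μM final) for 10 min. Reaction stopped with urea and analysed by targeted MS, using up to four fragment ions per kinase peptide-probe conjugate. % inhibition calculated against untreated lysate. Duplicate reactions.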

[12] = molecular target: Mitogen-activated protein kinase kinase kinase 4 (Homo sapiens, UniProt Q9Y6R4); assay: Inhibition of MAP3K4 in human HeLa cells lysate at 2 uM pre incubated for 15 mins followed by ATP acyl phosphate probe addition and measured after 10 mins by LC-MS/MS analysis relative to control; type: subcellular; conditions: time 25.0 min
Sequence of Mitogen-activated protein kinase kinase kinase 4 (Q9Y6R4 whole entry): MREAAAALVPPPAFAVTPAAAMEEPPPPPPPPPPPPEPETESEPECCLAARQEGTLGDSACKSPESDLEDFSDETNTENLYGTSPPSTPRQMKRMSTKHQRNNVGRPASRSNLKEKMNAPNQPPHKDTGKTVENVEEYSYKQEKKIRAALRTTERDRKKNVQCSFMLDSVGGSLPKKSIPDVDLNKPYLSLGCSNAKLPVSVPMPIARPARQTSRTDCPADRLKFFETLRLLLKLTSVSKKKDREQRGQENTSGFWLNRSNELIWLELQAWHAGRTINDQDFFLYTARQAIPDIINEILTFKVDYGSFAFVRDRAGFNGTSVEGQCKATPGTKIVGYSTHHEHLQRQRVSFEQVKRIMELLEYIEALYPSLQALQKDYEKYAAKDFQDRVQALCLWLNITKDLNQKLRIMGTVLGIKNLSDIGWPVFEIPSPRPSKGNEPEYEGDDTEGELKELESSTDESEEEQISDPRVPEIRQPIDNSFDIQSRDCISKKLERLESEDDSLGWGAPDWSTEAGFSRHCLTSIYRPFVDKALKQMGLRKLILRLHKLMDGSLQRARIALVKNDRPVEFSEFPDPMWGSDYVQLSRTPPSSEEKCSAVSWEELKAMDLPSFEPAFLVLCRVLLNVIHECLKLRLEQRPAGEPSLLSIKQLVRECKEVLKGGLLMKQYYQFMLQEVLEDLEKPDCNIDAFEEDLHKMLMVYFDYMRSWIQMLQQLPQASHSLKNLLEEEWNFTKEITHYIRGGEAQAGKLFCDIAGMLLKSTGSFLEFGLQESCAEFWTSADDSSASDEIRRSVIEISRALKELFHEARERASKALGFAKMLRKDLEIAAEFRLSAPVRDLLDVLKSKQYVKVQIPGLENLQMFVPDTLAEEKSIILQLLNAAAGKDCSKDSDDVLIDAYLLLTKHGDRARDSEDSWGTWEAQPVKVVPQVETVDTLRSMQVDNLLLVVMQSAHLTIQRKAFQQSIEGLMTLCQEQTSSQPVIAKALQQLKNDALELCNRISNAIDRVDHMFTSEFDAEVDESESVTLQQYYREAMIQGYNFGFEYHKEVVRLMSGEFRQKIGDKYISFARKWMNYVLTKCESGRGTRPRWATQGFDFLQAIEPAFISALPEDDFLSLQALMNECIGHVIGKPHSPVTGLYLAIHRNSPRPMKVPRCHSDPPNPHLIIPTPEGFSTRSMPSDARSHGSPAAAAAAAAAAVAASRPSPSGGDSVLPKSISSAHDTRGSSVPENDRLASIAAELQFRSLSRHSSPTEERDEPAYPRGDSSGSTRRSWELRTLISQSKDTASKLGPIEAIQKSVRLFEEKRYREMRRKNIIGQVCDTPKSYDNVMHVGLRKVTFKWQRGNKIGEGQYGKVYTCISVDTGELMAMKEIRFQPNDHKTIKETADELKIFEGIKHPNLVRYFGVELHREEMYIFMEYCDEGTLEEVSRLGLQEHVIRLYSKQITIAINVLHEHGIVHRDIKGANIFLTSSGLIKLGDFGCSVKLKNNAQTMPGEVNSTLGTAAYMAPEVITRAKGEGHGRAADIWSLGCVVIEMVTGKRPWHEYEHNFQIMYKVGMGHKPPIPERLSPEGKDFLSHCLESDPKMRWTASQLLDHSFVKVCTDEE

[13] = molecular target: T2, Epidermal growth factor receptor; assay: Inhibition of EGFR in human HeLa cells lysate at 2 uM pre incubated for 15 mins followed by ATP acyl phosphate probe addition and measured after 10 mins by LC-MS/MS analysis relative to control; type: subcellular; conditions: time 25.0 min
[14] = Toxicity in C57Bl/6 mouse assessed as effect on phosphorus level at 50 mg/kg, ip for 14 days (reference value: 6.8 mg/dl); type: organism-based; conditions: in vivo, 336 h, time 14 day
[15] = tested on: Lewis lung carcinoma; assay: Antitumor activity against mouse LL2 cells allografted in C57Bl/6 mouse assessed as reduction tumor growth at 50 mg/kg, ip administered for 17 days; type: functional, organism-based; conditions: time 17.0 day
Method in brief: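 LL/2 cells (1×10^6, in DMEM) were injected s.c. into the right flank of 6-week-old C57Bl/6 mice on day 0. Dosing was 50 mg/kg i.p. twice daily, starting on day 1, 7 or 10 and continuing to day 17; controls received carrier. 6 mice per treated group. Tumors were measured every 2–3 days.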

**Q.** With `CCOc1cc(N2CCC(O)CC2)ccc1Nc1ncc2c(n1)N(C)c1ccccc1C(=O)N2C` as the molecule, how does the pIC50 [1] read?
**A.** < 4.30

**Q.** And the pIC50 [2]?
**A.** < 4.30

**Q.** What about the pIC50 [3] of the same molecule?
**A.** < 4.30

**Q.** What about the inhibition [4] of the same molecule?
**A.** -3.3%

**Q.** What about the inhibition at 50 µM [5] of the same molecule?
**A.** -31.5%

**Q.** And the inhibition [6]?
**A.** 15.4%

**Q.** What about the inhibition [7] of the same molecule?
**A.** -7.5%

**Q.** And the inhibition [8]?
**A.** -9.1%

**Q.** What about the inhibition [9] of the same molecule?
**A.** -5%

**Q.** What about the inhibition [10] of the same molecule?
**A.** -6.9%

**Q.** And the inhibition [11]?
**A.** 7.2%

**Q.** And the inhibition [12]?
**A.** -8.8%

**Q.** And the inhibition [13]?
**A.** 2.5%

**Q.** What about the Activity [14] of the same molecule?
**A.** 6.4 mg/dL

**Q.** And the Activity [15]?
**A.** Active
